# Experimental data taken from ChEMBL document CHEMBL4715860 (J Med Chem, 2020).
# Legend:
# [1] = molecular target: Serine/threonine-protein kinase mTOR (Homo sapiens, UniProt P42345); test: Inhibition of alexa fluor 647-labeled kinase tracer 314 binding to recombinant human N-terminal GST-tagged mTOR (1360 to 2549 residues) expressed in baculovirus expression system measured after 60 mins by TR-FRET based LanthaScreen Eu kinase binding assay
# [2] = Inhibition of mTOR2 in human A2058 cells assessed as reduction in PKB/Akt phosphorylation at Ser473 incubated for 1 hr by Western blot analysis; format: cell-based; details: A2058, 1 h
# Summary of the method: (§1)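 A2058 cells grown 24 h at 37 °C, then exposed to inhibitor or DMSO for 1 h. Cells were PFA-fixed and stained for pPKB Ser473 or pS6 Ser235/236 by in-cell western with IR-dye secondary antibodies. Signal normalized to tubulin and to DMSO. IC50 from a 7-point (triplicate) or 11-point (duplicate) 1:2 series.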
# [3] = molecular target: PI3-kinase p110-alpha/p85-alpha (Homo sapiens, UniProt P42336); test: Inhibition of alexa fluor 647-labeled kinase tracer 314 binding to recombinant human N-terminal His-tagged p110alpha/p85alpha expressed in baculovirus expression system measured after 60 mins by LanthaScreen TR-FRET assay relative to control
# Sequence of PI3-kinase p110-alpha/p85-alpha (P27986 whole entry): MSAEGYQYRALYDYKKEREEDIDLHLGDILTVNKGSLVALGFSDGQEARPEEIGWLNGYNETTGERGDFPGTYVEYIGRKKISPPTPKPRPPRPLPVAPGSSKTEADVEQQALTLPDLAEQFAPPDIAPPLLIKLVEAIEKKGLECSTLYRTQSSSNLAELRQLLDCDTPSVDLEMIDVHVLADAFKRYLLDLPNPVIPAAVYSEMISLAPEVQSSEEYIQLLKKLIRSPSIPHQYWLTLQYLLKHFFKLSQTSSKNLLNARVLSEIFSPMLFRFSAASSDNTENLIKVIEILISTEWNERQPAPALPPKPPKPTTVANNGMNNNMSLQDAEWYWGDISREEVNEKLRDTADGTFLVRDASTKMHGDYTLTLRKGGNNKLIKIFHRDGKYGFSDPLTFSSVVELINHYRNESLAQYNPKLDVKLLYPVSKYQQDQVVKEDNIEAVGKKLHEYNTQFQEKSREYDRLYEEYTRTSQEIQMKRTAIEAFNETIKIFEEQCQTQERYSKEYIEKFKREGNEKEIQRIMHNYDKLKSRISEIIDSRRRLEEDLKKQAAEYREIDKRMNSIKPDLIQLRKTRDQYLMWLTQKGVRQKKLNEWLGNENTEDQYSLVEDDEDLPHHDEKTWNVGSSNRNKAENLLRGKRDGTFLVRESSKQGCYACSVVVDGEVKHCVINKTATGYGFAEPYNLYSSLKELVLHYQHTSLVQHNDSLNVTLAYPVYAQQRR
# Sequence of PI3-kinase p110-alpha/p85-alpha (P42336 whole entry): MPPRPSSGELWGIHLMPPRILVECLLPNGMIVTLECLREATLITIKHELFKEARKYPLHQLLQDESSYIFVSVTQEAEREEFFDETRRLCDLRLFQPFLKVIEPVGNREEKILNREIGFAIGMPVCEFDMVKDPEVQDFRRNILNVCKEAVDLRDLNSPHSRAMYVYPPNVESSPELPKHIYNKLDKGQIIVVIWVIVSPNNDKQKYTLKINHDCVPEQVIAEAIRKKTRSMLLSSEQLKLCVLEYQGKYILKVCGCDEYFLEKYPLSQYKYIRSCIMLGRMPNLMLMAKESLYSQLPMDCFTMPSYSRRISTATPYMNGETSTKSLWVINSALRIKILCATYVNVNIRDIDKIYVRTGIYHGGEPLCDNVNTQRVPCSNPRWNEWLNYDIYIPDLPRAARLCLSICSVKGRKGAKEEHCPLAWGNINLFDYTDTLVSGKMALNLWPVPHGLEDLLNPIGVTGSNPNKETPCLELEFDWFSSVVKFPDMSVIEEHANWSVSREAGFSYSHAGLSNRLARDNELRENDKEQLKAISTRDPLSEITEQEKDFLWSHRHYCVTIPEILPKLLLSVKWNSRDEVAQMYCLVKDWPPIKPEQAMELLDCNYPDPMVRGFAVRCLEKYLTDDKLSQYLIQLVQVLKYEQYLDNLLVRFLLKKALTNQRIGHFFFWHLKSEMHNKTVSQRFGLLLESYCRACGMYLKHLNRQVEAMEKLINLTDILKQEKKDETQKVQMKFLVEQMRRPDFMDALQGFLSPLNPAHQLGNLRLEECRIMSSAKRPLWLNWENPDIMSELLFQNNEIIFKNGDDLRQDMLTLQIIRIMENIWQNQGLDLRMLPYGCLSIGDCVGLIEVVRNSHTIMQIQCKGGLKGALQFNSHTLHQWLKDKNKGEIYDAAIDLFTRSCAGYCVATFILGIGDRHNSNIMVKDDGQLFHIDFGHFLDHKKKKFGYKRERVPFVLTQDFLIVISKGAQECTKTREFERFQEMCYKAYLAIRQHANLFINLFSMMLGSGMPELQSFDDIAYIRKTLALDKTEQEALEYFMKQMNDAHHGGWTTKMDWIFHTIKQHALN
# [4] = Inhibition of mTORC1 in human A2058 cells assessed as reduction in RPS6 phosphorylation at S235/236 residue incubated for 1 hrs by Western blot analysis; format: cell-based; details: A2058, 1 h; summary of the method: as §1
# [5] = Substrate activity at human P-glycoprotein stably expressed in MDCK cells at 1 uM measured after 5 to 20 mins by UPLC-MS/MS analysis; format: ADME, cell-based; details: time 5-20 min
# Summary of the method: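 CRISPR canine-MDR1-knockout MDCKII cells stably expressing human MDR1, with the knockout parent line as control. Cells grown 5 days on TransWell filters and preincubated in HBSS 30 min at 37 °C. Compound at 1 μM added apical or basolateral. Receiver sampled at 5, 10 and 20 min; UPLC-MS/MS.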
# [6] = AUC (0 to 8 hrs) in male Sprague-Dawley rat brain at 5 mg/kg, po; format: ADME, organism-based; set-up: time < 8 hr, route oral, dose 5 mg/kg; details: in vivo
# Summary of the method: (§2)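 Male Sprague Dawley rats, single oral dose of 5 mg/kg. Plasma and brain concentrations measured over 8 h, n = 3, mean ± SEM; AUC0−8 computed from the time course.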
# [7] = AUC (0 to 8 hrs) in male Sprague-Dawley rat plasma at 5 mg/kg, po; format: ADME, organism-based; set-up: time < 8 hr, route oral, dose 5 mg/kg; summary of the method: as §2
Compound,Ki [1] [nM],IC50 [2] [nM],Ki [3] [nM],IC50 [4] [nM],Activity [5],AUC [6] [ng·h/g],AUC(0-t) at 8 h [7] [ng·h/mL]
COC[C@@H]1COCCN1c1nc(-c2cnc(N)cc2C(F)F)nc(N2CCOC[C@H]2C)n1,23,956,> 1000,426,–,–,–
C[C@@H]1COCCN1c1nc(-c2cnc(N)cc2C(F)F)nc(N2CCOC[C@@H]2CO)n1,28,524,> 1000,471,–,–,–
C[C@@H]1COCCN1c1nc(-c2cnc(N)cc2C(F)F)nc(N2[C@H](C)COC[C@H]2C)n1,25,506,> 1000,392,–,–,–
C[C@@H]1COCCN1c1nc(-c2cnc(N)cc2C(F)F)nc(N2CCOCC23CCC3)n1,11,271,404,192,–,–,–
C[C@@H]1COCCN1c1nc(-c2cnc(N)cc2C(F)F)nc(N2[C@@H](C)COC[C@@H]2C)n1,6.4,200,233,136,–,–,–
CC[C@@H]1COCCN1c1nc(-c2cnc(N)cc2C(F)F)nc(N2CCOC[C@H]2C)n1,18,231,65,238,–,–,–
C[C@@H]1COCCN1c1nc(-c2cnc(N)cc2C(F)F)nc(N2CCOCC2)n1,8,–,19,–,Not Active,–,–
C[C@@H]1CN(c2nc(-c3cnc(N)cc3C(F)F)nc(N3CCOC[C@H]3C)n2)C[C@H](C)O1,42,1340,> 1000,561,–,–,–
C[C@@H]1COCCN1c1nc(-c2cnc(N)cn2)nc2c1C[C@@H]1COCCN21,–,–,–,–,–,< 110,> 5500
C[C@@H]1COCCN1c1nc(-c2cnc(N)cc2C(F)F)nc(N2CCOC[C@H]2C)n1,14,436,469,261,–,–,–
C[C@@H]1COCCN1c1nc(-c2cnc(N)cc2C(F)F)nc(N2CCOC[C@H]2CO)n1,50,1480,> 1000,> 1000,–,–,–
C[C@@H]1COCCN1c1nc(-c2cnc(N)cc2C(F)F)nc(N2C3COCC2C3)n1,73,1560,> 1000,407,–,–,–
C[C@@H]1COCCN1c1nc(-c2cnc(N)cc2C(F)F)nc(N2CCOC[C@@H]2C)n1,11,173,33,137,Not Active,–,–
CC[C@H]1COCCN1c1nc(-c2cnc(N)cc2C(F)F)nc(N2CCOC[C@H]2C)n1,67,248,63,241,–,–,–
